ChEMBL document CHEMBL3769342, “Supramolecular Inhibition of Neurodegeneration by a Synthetic Receptor” (ACS Med Chem Lett, 2015)
The source made the active and inactive calls. The rule behind the calls is not given here.

Key:
Danio rerio [1] = species on record: Danio rerio; assay: Neurotoxicity in zebrafish model of MPTP-induced tyrosine hydroxylase defeciency assessed as phenotypic changes at 100 uM after 48 hrs by immunofluorescence assay; type: organism-based; conditions: in vivo
Danio rerio [2] = species on record: Danio rerio; assay: Neuroprotective activity against MPTP-induced tyrosine hydroxylase deficiency in zebrafish larval brain assessed as tyrosine hydroxylase viability in neuron at 100 uM after 48 hrs by immunofluorescence assay (reference value: 49.93 +/- 5.26%); type: functional
[3] = Binding affinity to MPTP assessed as upfield shift resonance at 1.2 equivalents of compound by 1H NMR analysis
[4] = Neurotoxicity in zebrafish larvae assessed as tyrosine hydroxylase viability in neuron at 100 uM after 48 hrs by immunofluorescence assay relative to control; type: organism-based, Danio rerio; conditions: tyrosine hydroxylase-positive neurons, read-out: Activity
[5] = Binding affinity to MPP+ assessed as upfield shift resonance at 1.2 equivalents of compound by 1H NMR analysis
[6] = Binding affinity to MPTP in PBS buffer solution at pH 7.4 by UV-vis titration method
Method in brief: (§1)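 UV-vis titration in 0.01 M PBS, pH 7.4: host added in increasing amounts to the guest solution. Guest absorbance followed at 242 nm, plotted against host concentration and fitted by nonlinear least squares to a 1:1 model to give Ka.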

[7] = Binding affinity to MPP+ by ESI-MS analysis
Danio rerio [8] = species on record: Danio rerio; assay: Neuroprotective activity against MPTP-induced locomotion defeciency in zebrafish larvae assessed as swimming distance at 100 uM incubated for 5 days measured for 45 mins by automated video tracking system based method (reference value: 1368.76 +/- 404.62 cm); type: functional
[9] = Binding affinity to MPTP by ESI-MS analysis
[10] = Binding affinity to MPTP at 0.5 equivalents of compound by 1H NMR analysis
Danio rerio [11] = species on record: Danio rerio; assay: Neurotoxicity in zebrafish larvae assessed as swimming distance at 100 uM incubated for 5 days measured for 45 mins by automated video tracking system based method (reference value: 3773.21 +/- 386.24 cm); type: ADME, organism-based; conditions: in vivo
[12] = Binding affinity to MPP+ in PBS buffer solution at pH 7.4 by UV-vis titration method; method in brief: as §1

With `O=C1N2CN3C(=O)N4CN5C(=O)N6CN7C(=O)N8CN9C(=O)N%10CN%11C(=O)N%12CN%13C(=O)N%14CN1[C@H]1[C@@H]2N2CN%15C(=O)N(CN%16C(=O)N(CN%17C(=O)N(CN%18C(=O)N(CN%19C(=O)N(CN%20C(=O)N(CN1C2=O)[C@H]%14[C@@H]%20%13)[C@H]%12[C@@H]%19%11)[C@H]%10[C@@H]%189)[C@H]8[C@@H]%177)[C@H]6[C@@H]%165)[C@H]4[C@@H]%153` the Activity (Danio rerio [1]) was “Non-toxic”, the Activity (Danio rerio [2]) was 79.44% and the Activity [3] was less than 1 ppm. For the same molecule, the viability at 48 h, 100 µM [4] was 91%, the Activity [5] was “Active” and the Ka [6] was 4.8 ×10⁴ /M. The Activity [7] was “Active”, the Activity (Danio rerio [8]) was 3487.02 cm and the Activity [9] was “Active”. For the same molecule, the Activity [10] was “Active”, the Activity (Danio rerio [11]) was 4167.89 cm and the Ka [12] was 1.05 ×10⁵ /M.
